# Results taken from PubChem BioAssay.
# Activity calls are given as the source filed them.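 How the source made its calls: active means primary screen active whose calcium signal fell more than 3 SD beyond the full-serotonin control mean in both duplicate plates; inactive means the rest.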
# Assay: serotonin-gated TRPC4 signal block – cell-based, second counter screen, HEK293 TRPC4/5HT1a, Fluo-4, counter-screen for TRPC4 inhibitor project, confirmation (AID 434978);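 on outcome: serotonin given first at submaximal then at maximal dose after compound preincubation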
# Conditions: Fluo-4 calcium flux, at 10 µM, serotonin added to trigger calcium flux; active compounds read high
# How it was run: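 Material: HEK293 line stably carrying TRPC4 plus 5HT1a receptor | Replicates: Each compound tested on duplicate plates | Benchmarks: ECmax serotonin control wells | Measured by: Kinetic Fluo-4 fluorescence readout of calcium flux | Incubation: 110 s each for compound, submaximal and ECmax serotonin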
Compound,outcome,inhibition
CC1CCCCN1S(=O)(=O)c1ccc(C(=O)N(CCCN(C)C)c2nc3ccc(Br)cc3s2)cc1 (stereo not given),inactive,–
CC(C)(C)C(=O)NC(=S)NNC(=O)c1ccc(-c2ccccc2)cc1,inactive,–
CCCOc1ccc(C(=O)NNC(=S)NC(=O)c2ccccc2)cc1,inactive,–
OCCN1CCN(Cc2cc(Br)cc(Br)c2O)CC1,inactive,–
c1ccc(Nc2nc(Nc3ccccc3)nc(N3CCNCC3)n2)cc1,inactive,–
O=c1c2cc(Br)ccc2nc(-c2cccc(C(F)(F)F)c2)n1O,inactive,–
COc1cc(OC)cc(C(=O)NC(=S)NNC(=O)[C@H]2C[C@@H]2c2ccccc2)c1,inactive,–
c1ccc2c(c1)CCN(c1ncnc3c1[nH]c1ccccc13)C2,inactive,–
O=C(CCc1ccccc1)NNC(=S)NC(=O)c1ccc(Cl)cc1,inactive,–
Cc1cccc(C(=O)NNC(=S)NC(=O)c2cccs2)c1,inactive,–
CN(C)CCCN(C(=O)c1ccc(S(=O)(=O)N2CCCCCC2)cc1)c1nc2ccc(F)cc2s1,inactive,–
CC[C@@H](C(=O)[C@@H](C)[C@@H](O)[C@H](C)CCc1ccc(C)c(O)c1C(=O)O)[C@H]1O[C@](CC)([C@H]2CC[C@](O)(CC)[C@H](C)O2)C[C@@H]1C,inactive,–
Cc1occc1C(=O)NNC(=S)NC(=O)COc1ccc(Cl)cc1Cl,inactive,–
COc1cc(OC)cc(C(=O)N[C@H](C(=O)OCC(=O)NC(C)c2ccccc2)C(C)C)c1 (stereo not given in full),inactive,–
O=C(NC(=S)NNC(=O)[C@H]1C[C@@H]1c1ccccc1)c1cccc(F)c1,inactive,–
CCOc1ccccc1OCC(=O)Nc1cc(S(=O)(=O)N2CCCCC2)ccc1N1CCN(CC)CC1,inactive,–
Cc1onc(-c2c(F)cccc2Cl)c1C(=O)N1CCN(c2ncc(Br)cn2)CC1,inactive,–
CCOC(=O)C1=NN(C(=O)c2ccc(C)cc2)C(O)(c2ccc(Cl)cc2)C1 (stereo not given),inactive,–
COc1ccc(/C=C/CN2CCCC(C(=O)c3ccc(OC)c(F)c3)C2)cc1 (stereo not given),inactive,–
NCCSc1c(-c2ccc(Cl)cc2)[nH]c2ccccc12,inactive,–

Compound,outcome,inhibition
COc1ccc(C(CNC(=O)c2cccc(NS(=O)(=O)c3ccc(C)c(F)c3)c2)N(C)C)cc1 (stereo not given),inactive,–
CCCOc1ccc(C(=O)NNC(=S)NC(=O)c2cccs2)cc1,inactive,–
CCOC(=O)C1CCCN(C(c2ccccn2)c2c(C)[nH]c3ccccc23)C1 (stereo not given),inactive,–
Cc1ccc(NS(=O)(=O)c2ccc(C(=O)N3CC(C)CC(C)C3)cc2)cc1 (stereo not given),inactive,–
COC(=O)C1=NN(C(=O)c2cccc(Br)c2)C(O)(c2ccc(Cl)cc2)C1 (stereo not given),inactive,–
Cc1cc(C)c(CN2CCN(Cc3ccc(C)o3)C(CCO)C2)c(-n2cccn2)c1 (stereo not given),inactive,–
CCOc1ccc2ncc(C(=O)c3ccc(OC)cc3)c(N3CCN(CC)CC3)c2c1,inactive,–
CC(C)(C)c1cc(CCC(=O)NNC(=S)NC(=O)c2ccccc2)cc(C(C)(C)C)c1O,inactive,–
COc1ccccc1C(=O)NNC(=S)NC(=O)c1sc2ccccc2c1Cl,–,38.3% (active)
O=C1CC(O)(C(F)(F)F)Oc2c1ccc1ccccc21 (stereo not given),inactive,–
CCCc1ccc(OCC(=O)NNC(=S)NC(=O)c2ccco2)cc1,inactive,–
Cc1ccccc1OCC(=O)NNC(=S)NC(=O)c1ccco1,inactive,–
CCCOc1ccc(C(=O)NC(=S)NNC(=O)c2c(-c3ccccc3)noc2C)cc1,inactive,–
Cc1cc(OCCCn2ccnc2)cc(C)c1Cl,inactive,–
CCN1CCN(c2c(S(=O)(=O)c3ccc(C)c(C)c3)cnc3ccc(F)cc23)CC1,inactive,–
Cc1cccc(C(=O)NC(=S)NNC(=O)c2cccs2)c1,inactive,–
Cc1ccc(C)c(-n2cc(CNCCc3cnccn3)c(-c3ccccc3)n2)c1,inactive,–
Cc1ccc2c(C)c(C(=O)N(Cc3cccs3)C3CCS(=O)(=O)C3)oc2c1 (stereo not given),inactive,–
CC(C)(C)c1ccc(C(=O)NC(=S)NNC(=O)c2cccs2)cc1,inactive,–
CCCCN(CC)CCCNC(=O)Cn1nc(Cc2ccncc2)c2ccccc2c1=O,inactive,–
